Experimental data taken from ChEMBL document CHEMBL3232782, “1,2,3,4,8,9,10,11-octahydrobenzo[j]phenanthridine-7,12-diones as new leads against Mycobacterium tuberculosis” (J Med Chem, 2014).

Tests used:
Assay type in all cases: functional
[1] = system: Mycobacterium tuberculosis; assay: Antimycobacterial activity against multidrug-resistant Mycobacterium tuberculosis LAM-1 assessed as bacterial growth index at 0.25 uM measured on day 6 by BACTEC MGIT 960TB method relative to control
In short: (§1)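 MDR LAM-1, resistant to INH, RIF, rifabutin and prothionamide, was precultured in BACTEC MGIT vials to GI 300. It was inoculated with compound dilutions made from 1 mg/mL DMSO stocks in 7H9-OADC. Growth index was recorded daily. Day-6 GI was compared with an untreated culture diluted 100-fold (C/100) to set the critical 99% inhibitory concentration. Controls: INH 0.1 μM; moxifloxacin 1.14 μM.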

[2] = system: Mycobacterium tuberculosis; assay: Antimycobacterial activity against multidrug-resistant Mycobacterium tuberculosis LAM-1 assessed as bacterial growth index at 0.50 uM measured on day 6 by BACTEC MGIT 960TB method relative to control; in short: as §1
[3] = system: Mycobacterium tuberculosis; assay: Antimycobacterial activity against multidrug-resistant Mycobacterium tuberculosis LAM-1 assessed as bacterial growth index at 2.5 uM measured on day 6 by BACTEC MGIT 960TB method relative to control; in short: as §1

SMILES	Growth_index [1]	Growth_index [2]	Growth_index [3]
CCOC(=O)C1CCc2ncc3c(c2C1)C(=O)C1=C(C3=O)C2CCC1C2 (stereo unspecified)	1970	367	
CC(C)(C)C1CCc2ncc3c(c2C1)C(=O)C1=C(C3=O)C2CCC1C2 (stereo unspecified)		1982	537
CCOC(=O)C1CCc2ncc3c(c2C1)C(=O)C1=C(C3=O)C2CCC1CC2 (stereo unspecified)	2382	638	
